Data on two compounds can be found in paper PMC6174986 (Journal of Clinical Pharmacology, 2018).

The structures appear in SMILES notation. Read-outs that look alike come from different tables or passages of the source.

For series [1] the following is noted: healthy Japanese volunteers, within the dose range studied; cited from earlier work.
Series [2] relates to organic anion transporting polypeptide(OATP). As to conditions: asunaprevir; cited from earlier work.
Series [3] is described as follows: Population pharmacokinetic analysis of asunaprevir plasma concentrations. It counts as in vivo, human. The procedure, abridged:
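Japanese adults ≥20 y with chronic genotype 1 HCV (compensated cirrhosis allowed), from 2 clinical studies; oral 200 or 600 mg twice-daily tablet or 100 mg twice-daily soft-gel. Plasma by validated LC-MS/MS; below-LLOQ excluded. One-compartment, first-order absorption; log-normal IIV on CL/F, V/F; additive log-scale residual. Backward elimination (P < .001); bootstrap 95% CIs; 5th/95th covariate percentiles versus typical.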

Series [4] has as its system P‐glycoprotein transporter. As to conditions: cited from earlier work.
Series [5] relates to cytochrome P450 (CYP) 3A4. Conditions: cited from earlier work.
The subject of series [6] is CYP2D6. As to conditions: asunaprevir; cited from earlier work.
For series [7] the following is noted: tablet formulation used in phase 1/2 studies; cited from earlier work.
For series [8] the following is noted: cited from earlier work.
The conditions of series [9]: mild impairment (Child‐Pugh class A cirrhosis); cited from earlier work.
For series [10] the following is noted: cited from earlier work. This is another data set of the same source.
The conditions of series [11]: cited from earlier work. This is another data set of the same source.
A short description of series [12]: Population pharmacokinetic analysis of daclatasvir plasma concentrations. It counts as in vivo, human. Put shortly: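 Japanese adults ≥ 20 years with chronic HCV genotype 1 (compensated cirrhosis allowed) from 4 clinical studies; oral 10 or 60 mg once daily, with asunaprevir or pegIFN/RBV. Plasma levels by validated LC‑MS/MS; below‑LLOQ samples excluded. Nonlinear mixed‑effects model: log‑normal interindividual variability, log‑transform‑both‑sides residual error, backward covariate elimination (P < .001), bootstrap 95% CIs.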

The mark [13] stands for this setting: final popPK model, Japanese HCV subjects.

As to `C=C[C@@H]1C[C@]1(NC(=O)[C@@H]1C[C@@H](Oc2ncc(OC)c3ccc(Cl)cc23)CN1C(=O)[C@@H](NC(=O)OC(C)(C)C)C(C)(C)C)C(=O)NS(=O)(=O)C1CC1` [asunaprevir, Asunaprevir], the “Dose‐exposure relationship” value in series [1] is “generally increased dose‐proportionally”. In addition, the “Interaction with OATP‐mediated uptake transport” value in series [2] is “weak inhibitor and sensitive substrate”. Further, in series [3] (covariate analysis, Japanese population), the “Impact of OATP1B1 haplotypes (4 categories) on CL/F” value is on record as “did not show statistical significance”. Also, the “CL/F at 5th percentile of time‐varying AST compared with the median baseline AST” value in series [3] (final model, AST at last PK sampling point 16 U/L, higher) was found to be 1.57 fold. Besides, the “CL/F at 5th percentile of baseline AST relative to median baseline AST of 52 U/L” value in series [3] (final model, baseline AST 22 U/L, higher) worked out at 1.67 fold. In addition, the “CL/F for cirrhotic subjects relative to subjects without cirrhosis” value in series [3] (final model, printed as fold lower) amounted to 0.65 fold. Further, in series [3] (final popPK model), the “Interindividual variability of CL/F” value was found to be 41.5%. The “Interindividual variability of V/F” value in [3] (final popPK model) came out at 93.4%. Also, the “Ka (absorption rate constant), θ3” value in series [3] (setting [13]) is given as 0.228 h^‐1. In addition, the “V/F (apparent volume of central compartment), θ2” value in series [3] (final popPK model, Japanese HCV subjects, phase 2 tablet reference) was found to be 75.1 L. In addition, the “Interaction with p‐glycoprotein” value in series [4] (asunaprevir) was “weak inhibitor”. Moreover, the “Interaction with CYP3A4” value in series [5] (asunaprevir) was “weak inducer and sensitive substrate”. In [6], the “Interaction with CYP2D6” value is listed as “moderate inhibitor”. Besides, the Food effect result in [7] is recorded as “Significant food effects”. For the same compound, the “Observed AUC” value is listed as 2950 ng·h/mL in series [8] (AI447017, phase 2 study, 200‐mg tablet formulation) and 2155 ng·h/mL in series [8] (AI447026, phase 3 study, 100‐mg soft‐gel capsule). In addition, in [9], the “Steady‐state exposures” value was “not changed”.
With `COC(=O)N[C@H](C(=O)N1CCC[C@H]1c1nc(-c2ccc(-c3ccc(-c4c[nH]c([C@@H]5CCCN5C(=O)[C@@H](NC(=O)OC)C(C)C)n4)cc3)cc2)c[nH]1)C(C)C` [daclatasvir, Daclatasvir], in [1], the “Dose‐exposure relationship” value is reported as “generally linear”. Also, in [10], the “Excreted via feces in an unchanged form” value is around 88% and the Renal elimination is on record as ~7 % of dose. Further, the “Association between exposure and degree of hepatic impairment or biochemical/serological markers of liver dysfunction” value in [11] was “no obvious association”. Besides, the “Interaction with P‐glycoprotein transporter” value in series [4] (daclatasvir) was “substrate and inhibitor”. Also, in series [5] (daclatasvir), the “Effects on levels of the sensitive CYP3A probe midazolam in plasma” value is given as “minimal effects”; the “Interaction with CYP3A4” value was “substrate and weak inducer”. Besides, in series [12] (base popPK model), the “Interindividual variability of CL/F” value was determined as 39.7% and the “Interindividual variability of V/F” value is recorded as 40.7%. Further, the “Effect of cirrhosis status and ALT/AST levels on CL/F” value in [12] (covariate analysis) is on record as “not identified as significant covariates”. In addition, the “CL/F reduction, women relative to men” value in [12] (final model) is reported as “approximately 10%”. For the same compound, the “V/F lower than at median (reference) body weight of 56 kg” value in [12] (final model, 5th percentile of baseline body weight, 42.8 kg) was around 15%. For the same compound, the “V/F higher than at median (reference) body weight of 56 kg” value in [12] (final model, 95th percentile of baseline body weight, 78 kg) is around 22%. Also, in series [12] (final popPK model), the “Interindividual variability of CL/F” value is reported as 39.4%; the “Interindividual variability of Ka” value turned out to be 86.9%; the “Interindividual variability of V/F” value amounted to 38.1%; the “Random effect CL/F: V/F, ω1,2, covariance (correlation)” value is 0.141 (0.941). In series [12] (setting [13]), the “Ka (absorption rate constant), θ3” value is 0.865 h^‐1. Further, in series [12] (final popPK model, Japanese HCV subjects, reference BBWT 56 kg), the “V/F (apparent volume of central compartment), θ2” value is 64.2 L. Further, the “V/F ∼BBWT (baseline body weight) covariate coefficient, θ14” value in [12] (final popPK model, reference 56 kg) came out at 0.605. In addition, in series [12] (final popPK model, reference 86.48 mL/min), the “CL/F ∼BCRCL (baseline creatinine clearance) covariate coefficient, θ10” value is on record as 0.235.
